Source: ChEMBL document CHEMBL4007456, “Heterocyclyl Tetracyclines. 1. 7-Trifluoromethyl-8-Pyrrolidinyltetracyclines: Potent, Broad Spectrum Antibacterial Agents with Enhanced Activity against Pseudomonas aeruginosa” (2017)
In brackets after ≈: the same amount, converted by molar mass.

What was measured:
Type in all cases: functional
Pseudomonas aeruginosa [1] = test: Antibacterial activity against Pseudomonas aeruginosa PA694 in CD-1 mouse model of thigh infection administered as iv bid for 2 to 12 hrs of post-infection measured after 24 hrs
In short: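 Female specific-pathogen-free CD-1 mice (22 ± 2 g), groups of 5, inoculated intramuscularly into right thigh with 3-5 x 10^6 CFU/mouse P. aeruginosa PA694 (UTI isolate). IV dosing at 5, 15 and 40 mg/kg at 2 and 12 h post-infection. Thigh muscle harvested at 24 h, homogenized in PBS pH 7.4, plated on Brain Heart Infusion agar + 0.5% charcoal; CFU/g thigh vs untreated controls; Mann-Whitney.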

Pseudomonas aeruginosa [2] = test: Antibacterial activity against Pseudomonas aeruginosa PA694 in CD-1 mouse model of thigh infection assessed as reduction in log10CFU per gram of thigh at 15 mg/kg, iv bid administered 2 to 12 hrs of post-infection measured after 24 hrs relative to untreated control
In short: (§1)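 Groups of 5 female specific-pathogen-free CD-1 mice, 22 ± 2 g. Right thigh inoculated intramuscularly with 3-5 x 10^6 CFU/mouse of P. aeruginosa PA694 (UTI isolate). Dosed IV at 5, 15 or 40 mg/kg at 2 and 12 h post-infection. Thigh muscle harvested at 24 h post-infection, homogenized in PBS (pH 7.4), plated on Brain Heart Infusion agar + 0.5% charcoal. Log10 CFU per gram thigh compared with 24 h untreated control.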

Pseudomonas aeruginosa [3] = test: Antibacterial activity against Pseudomonas aeruginosa PA694 in CD-1 mouse model of thigh infection assessed as reduction in log10CFU per gram of thigh at 5 mg/kg, iv bid administered 2 to 12 hrs of post-infection measured after 24 hrs relative to untreated control; in short: as §1
Pseudomonas aeruginosa [4] = test: Antibacterial activity against Pseudomonas aeruginosa PA694 in CD-1 mouse model of thigh infection assessed as reduction in log10CFU per gram of thigh at 40 mg/kg, iv bid administered 2 to 12 hrs of post-infection measured after 24 hrs relative to untreated control; in short: as §1
Streptococcus pneumoniae [5] = test: Antibacterial activity against gram-positive Streptococcus pneumoniae SP160 harboring tet(M) by CLSI method
In short: (§2)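 CLSI broth microdilution MIC in fresh cation-adjusted Mueller Hinton broth, supplemented with defibrinated horse blood where appropriate. Compounds serially diluted in sterile deionized water. Runs accepted when comparator antibiotics against ATCC quality-control strains fell within recommended ranges.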

Staphylococcus aureus [6] = test: Antibacterial activity against gram-positive Staphylococcus aureus SA158 harboring tet(K) by CLSI method; in short: as §2
Pseudomonas aeruginosa [7] = test: Antibacterial activity against Pseudomonas aeruginosa PA1145 in BALB/c mouse model of lung infection assessed as reduction in log10CFU per gram of lung at 40 mg/kg, iv bid administered 2 to 12 hrs of post-infection measured after 24 hrs relative to untreated control
In short: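 Female BALB/c mice, 18 to 20 g, infected intranasally under light anesthesia with ~ 2 x 10^7 CFU/mouse of P. aeruginosa PA1145 (cystic fibrosis isolate) in 0.05 mL. Treatment at 2 and 12 h post-infection, IV, or intranasally for tobramycin; n = 6 per group. Lungs harvested 24 h after treatment began, homogenized, plated on MacConkey medium, incubated overnight at 37 °C in 5% CO2. CFU per gram lung compared with T = 24 h untreated control.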

Acinetobacter baumannii = test: Antibacterial activity against gram-negative Acinetobacter baumannii AB250 by CLSI method
In short: (§3)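 Broth microdilution MIC per CLSI in cation-adjusted Mueller Hinton broth, prepared fresh and held at 4 °C. Defibrinated horse blood added where appropriate. Compounds serially diluted in sterile deionized water. Strains from ATCC unless otherwise noted. Runs accepted when comparator antibiotics fell within QC ranges for ATCC quality control strains.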

Escherichia coli [8] = test: Antibacterial activity against gram-negative Escherichia coli EC155 harboring tet(A) by CLSI method; in short: as §2
Proteus mirabilis [9] = test: Antibacterial activity against gram-negative Proteus mirabilis PM385 by CLSI method; in short: as §3
Escherichia coli [10] = test: Antibacterial activity against gram-negative Escherichia coli EC107 by CLSI method; in short: as §3
[11] = tested on: Stenotrophomonas maltophilia; test: Antibacterial activity against gram-negative Stenotrophomonas maltophilia SM256 by CLSI method; in short: as §3
Pseudomonas aeruginosa [12] = test: Antibacterial activity against gram-negative Pseudomonas aeruginosa PA555 by CLSI method; in short: as §3
Staphylococcus aureus [13] = test: Antibacterial activity against gram-positive Staphylococcus aureus SA161 harboring tet(M) by CLSI method; in short: as §2
Enterococcus faecalis [14] = test: Antibacterial activity against gram-positive Enterococcus faecalis EFs327 harboring tet(M) by CLSI method; in short: as §2
Burkholderia cenocepacia = test: Antibacterial activity against gram-negative Burkholderia cenocepacia BC240 by CLSI method
In short: (§4)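 Defibrinated horse blood added where appropriate. Compounds serially diluted in sterile deionized water. Strains from ATCC unless otherwise noted. Runs accepted when comparator antibiotics fell within QC ranges for ATCC quality control strains.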

Enterobacter cloacae = test: Antibacterial activity against gram-negative Enterobacter cloacae EC1603 harboring tet(A) by CLSI method; in short: as §2
Enterococcus faecium = test: Antibacterial activity against gram-positive Enterococcus faecium EFm404 harboring tet(M) by CLSI method; in short: as §2
Klebsiella pneumoniae [15] = test: Antibacterial activity against gram-negative Klebsiella pneumoniae KP457 harboring blacTX-M-15 extended spectrum beta-lactamase gene by CLSI method; in short: as §2
Staphylococcus aureus [16] = test: Antibacterial activity against gram-positive Staphylococcus aureus SA101 by CLSI method; in short: as §3
Pseudomonas aeruginosa [17] = test: Antibacterial activity against Pseudomonas aeruginosa PA1145 in BALB/c mouse model of lung infection administered as iv bid for 2 to 12 hrs of post-infection measured after 24 hrs
In short: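 Female BALB/c mice (18–20 g) infected intranasally with ~2 x 10^7 CFU/mouse P. aeruginosa PA1145 (cystic fibrosis isolate) under light anesthesia. Dosing at 2 and 12 h post-infection, IV (compound, tigecycline, amikacin) or intranasal (tobramycin); n = 6 per group. Lungs harvested 24 h after treatment start, homogenized, plated on MacConkey agar, 37 °C overnight; CFU/g lung; Mann-Whitney vs T = 0 h or 24 h controls.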

Streptococcus pneumoniae [18] = test: Antibacterial activity against gram-positive Streptococcus pneumoniae SP193 by CLSI method; in short: as §3
Klebsiella pneumoniae [19] = test: Antibacterial activity against gram-negative Klebsiella pneumoniae KP194 by CLSI method; in short: as §3
Klebsiella pneumoniae [20] = test: Antibacterial activity against gram-negative Klebsiella pneumoniae KP153 harboring tet(A) by CLSI method; in short: as §2
Enterococcus faecalis [21] = test: Antibacterial activity against gram-positive Enterococcus faecalis EF159 harboring tet(M) by CLSI method; in short: as §2
Proteus mirabilis [22] = test: Antibacterial activity against gram-negative Proteus mirabilis PM122 by CLSI method; in short: as §4
Pseudomonas aeruginosa [23] = test: Antibacterial activity against gram-negative Pseudomonas aeruginosa PA169 by CLSI method; in short: as §4

`C[C@@H](O)[C@H]1C(=O)N2C(C(=O)O)=C(S[C@@H]3CN[C@H](C(=O)N(C)C)C3)[C@H](C)[C@H]12` [MEROPENEM] was tested, and the MIC (Pseudomonas aeruginosa [1]) was 0.125 mg/L (≈ 0.326 µM), the Activity (Pseudomonas aeruginosa [2]) was 4.2 deltalog10CFU and the Activity (Pseudomonas aeruginosa [3]) was 2.9 deltalog10CFU. It also gave an Activity (Pseudomonas aeruginosa [4]) of 4.9 deltalog10CFU.
`CN(C)c1cc(NC(=O)CNC(C)(C)C)c(O)c2c1C[C@H]1C[C@H]3[C@H](N(C)C)C(O)=C(C(N)=O)C(=O)[C@@]3(O)C(O)=C1C2=O` [TIGECYCLINE] was tested, and the MIC (Streptococcus pneumoniae [5]) was 0.0156 mg/L (≈ 0.0266 µM), the MIC (Staphylococcus aureus [6]) was 0.125 mg/L (≈ 0.213 µM) and the Activity (Pseudomonas aeruginosa [7]) was 4.2 deltalog10CFU. It also gave an MIC (Acinetobacter baumannii) of 8 mg/L (≈ 13.7 µM), an MIC (Escherichia coli [8]) of 1 mg/L (≈ 1.71 µM) and an MIC (Proteus mirabilis [9]) of 4 mg/L (≈ 6.83 µM). For the same molecule, the MIC (Escherichia coli [10]) was 0.125 mg/L (≈ 0.213 µM), the MIC [11] was 2 mg/L (≈ 3.41 µM) and the MIC (Pseudomonas aeruginosa [12]) was 16 mg/L (≈ 27.3 µM). The MIC (Staphylococcus aureus [13]) was 0.125 mg/L (≈ 0.213 µM), the MIC (Enterococcus faecalis [14]) was 0.125 mg/L (≈ 0.213 µM) and the MIC (Burkholderia cenocepacia) was 16 mg/L (≈ 27.3 µM). The MIC (Enterobacter cloacae) was 4 mg/L (≈ 6.83 µM), the MIC (Enterococcus faecium) was 0.0312 mg/L (≈ 0.0533 µM) and the MIC (Klebsiella pneumoniae [15]) was 1 mg/L (≈ 1.71 µM). It also gave an MIC (Staphylococcus aureus [16]) of 0.0625 mg/L (≈ 0.107 µM) and an MIC (Pseudomonas aeruginosa [17]) of 16 mg/L (≈ 27.3 µM).
`CN1CCCCCC1c1cc(O)c2c(c1Cl)C[C@H]1C[C@H]3[C@H](N(C)C)C(O)=C(C(N)=O)C(=O)[C@@]3(O)C(O)=C1C2=O` (stereo partly drawn) was tested, and the MIC (Streptococcus pneumoniae [18]) was ≤ 0.0156 mg/L, the MIC (Streptococcus pneumoniae [5]) was 0.5 mg/L (≈ 0.893 µM) and the MIC (Staphylococcus aureus [6]) was 0.0313 mg/L (≈ 0.0559 µM). The MIC (Klebsiella pneumoniae [19]) was 16 mg/L (≈ 28.6 µM), the MIC (Klebsiella pneumoniae [20]) was 1 mg/L (≈ 1.79 µM) and the MIC (Acinetobacter baumannii) was 2 mg/L (≈ 3.57 µM). For the same molecule, the MIC (Escherichia coli [8]) was 2 mg/L (≈ 3.57 µM), the MIC (Escherichia coli [10]) was 0.0625 mg/L (≈ 0.112 µM) and the MIC [11] was 0.5 mg/L (≈ 0.893 µM). For the same molecule, the MIC (Enterococcus faecalis [21]) was 2 mg/L (≈ 3.57 µM), the MIC (Staphylococcus aureus [13]) was 2 mg/L (≈ 3.57 µM) and the MIC (Burkholderia cenocepacia) was 8 mg/L (≈ 14.3 µM). It also gave an MIC (Proteus mirabilis [22]) of 4 mg/L (≈ 7.14 µM), an MIC (Staphylococcus aureus [16]) of 0.25 mg/L (≈ 0.446 µM) and an MIC (Pseudomonas aeruginosa [23]) of 32 mg/L (≈ 57.1 µM).
`NCC[C@H](O)C(=O)N[C@@H]1C[C@H](N)[C@@H](O[C@H]2O[C@H](CN)[C@@H](O)[C@H](O)[C@H]2O)[C@H](O)[C@H]1O[C@H]1O[C@H](CO)[C@@H](O)[C@H](N)[C@H]1O` [AMIKACIN] was tested, and the Activity (Pseudomonas aeruginosa [7]) was 3.6 deltalog10CFU and the MIC (Pseudomonas aeruginosa [17]) was 4 mg/L (≈ 6.83 µM).
With `CN(C)[C@@H]1C(O)=C(C(N)=O)C(=O)[C@@]2(O)C(O)=C3C(=O)c4c(O)cccc4[C@@](C)(O)[C@H]3C[C@@H]12` [TETRACYCLINE] the MIC (Streptococcus pneumoniae [18]) was 0.125 mg/L (≈ 0.281 µM), the MIC (Klebsiella pneumoniae [19]) was 16 mg/L (≈ 36 µM) and the MIC (Klebsiella pneumoniae [20]) was > 32 mg/L. For the same molecule, the MIC (Acinetobacter baumannii) was > 32 mg/L, the MIC (Escherichia coli [8]) was > 32 mg/L and the MIC (Proteus mirabilis [9]) was > 32 mg/L. For the same molecule, the MIC (Escherichia coli [10]) was 1 mg/L (≈ 2.25 µM), the MIC [11] was 16 mg/L (≈ 36 µM) and the MIC (Enterococcus faecalis [21]) was > 32 mg/L. For the same molecule, the MIC (Pseudomonas aeruginosa [12]) was > 32 mg/L, the MIC (Staphylococcus aureus [13]) was > 32 mg/L and the MIC (Enterococcus faecalis [14]) was > 32 mg/L. For the same molecule, the MIC (Enterobacter cloacae) was > 32 mg/L, the MIC (Klebsiella pneumoniae [15]) was 8 mg/L (≈ 18 µM) and the MIC (Staphylococcus aureus [16]) was 0.25 mg/L (≈ 0.563 µM).
